Article PMC6142812 (Bioorganic & medicinal chemistry letters, 2018)
Blank lines part the entries; values can stand above or below the molecule they belong to.

Assays:
rat mGlu5 = rat mGlu5 (Rattus norvegicus, UniProt P31424); assay: Calcium mobilization rat mGlu5 functional assay; type: cell-based; settings: for mGlu5 pIC50 (±SEM): rat mGlu5 in HEK293A cells, EC80 glutamate, avg. of n ≥ 3; for fold more active than 11: mGlu5 potency relative to compound 11
[1] = Metabolic stability in human S9 hepatic fractions with and without NADPH; type: in vitro ADME; settings: for CLHEP (predicted hepatic clearance): QH = 21; for CLint scaled at 1 h: human, liver S9 hepatic fractions, CLINT (intrinsic clearance)
[2] = Metabolic stability in rat S9 hepatic fractions with and without NADPH; type: in vitro ADME; settings: for CLHEP (predicted hepatic clearance): QH = 70; for CLint scaled at 1 h: rat, liver S9 hepatic fractions, CLINT (intrinsic clearance)
[3] = test system: other seven mGlu receptors; settings: comparators 1 and 2, previously published; cited from earlier work
[4] = Stability in rat whole blood at 37 °C; type: in vitro ADME; settings: one hour
[5] = Rat pharmacokinetics study, intravenous dosing; type: in vivo; settings: compound 14; male Sprague-Dawley rats, IV 1.0 mg/kg, n=2
In short: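 Single IV dose of 1.0 mg/kg test compound given to male Sprague-Dawley rats (n=2). Half-life, mean residence time, plasma clearance and steady-state volume of distribution were derived for the parent and for its alcohol metabolite.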

Chain of rat mGlu5 (P31424 21-1203): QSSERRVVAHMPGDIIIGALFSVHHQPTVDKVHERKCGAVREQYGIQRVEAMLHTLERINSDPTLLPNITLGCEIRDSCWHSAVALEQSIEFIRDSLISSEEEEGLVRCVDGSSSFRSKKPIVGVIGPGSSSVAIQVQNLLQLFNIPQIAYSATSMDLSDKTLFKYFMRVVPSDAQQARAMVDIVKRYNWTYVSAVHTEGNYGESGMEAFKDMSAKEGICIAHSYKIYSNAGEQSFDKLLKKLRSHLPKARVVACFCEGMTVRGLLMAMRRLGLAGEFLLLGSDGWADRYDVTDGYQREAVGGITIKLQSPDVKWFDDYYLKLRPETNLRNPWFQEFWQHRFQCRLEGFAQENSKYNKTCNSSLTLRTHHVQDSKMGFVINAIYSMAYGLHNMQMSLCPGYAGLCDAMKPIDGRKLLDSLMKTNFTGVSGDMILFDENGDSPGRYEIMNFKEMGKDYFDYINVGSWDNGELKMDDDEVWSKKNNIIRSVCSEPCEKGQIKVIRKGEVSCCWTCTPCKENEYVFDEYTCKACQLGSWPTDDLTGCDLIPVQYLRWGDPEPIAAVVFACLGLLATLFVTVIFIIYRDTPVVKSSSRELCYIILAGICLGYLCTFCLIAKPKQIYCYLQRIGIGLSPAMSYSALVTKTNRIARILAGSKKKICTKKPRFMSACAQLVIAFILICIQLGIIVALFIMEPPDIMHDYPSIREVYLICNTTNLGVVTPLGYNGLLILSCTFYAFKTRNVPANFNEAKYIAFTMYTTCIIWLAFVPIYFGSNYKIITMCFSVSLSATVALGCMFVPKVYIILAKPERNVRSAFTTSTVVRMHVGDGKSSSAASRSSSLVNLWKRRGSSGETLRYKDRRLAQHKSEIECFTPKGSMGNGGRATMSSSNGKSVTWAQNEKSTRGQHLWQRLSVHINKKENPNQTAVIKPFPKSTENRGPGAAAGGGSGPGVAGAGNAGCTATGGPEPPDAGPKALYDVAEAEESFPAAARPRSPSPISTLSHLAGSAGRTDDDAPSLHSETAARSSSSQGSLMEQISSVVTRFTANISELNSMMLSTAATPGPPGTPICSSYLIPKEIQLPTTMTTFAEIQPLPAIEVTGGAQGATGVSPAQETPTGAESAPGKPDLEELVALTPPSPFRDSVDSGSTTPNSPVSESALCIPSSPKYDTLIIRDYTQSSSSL

Structure (SMILES): O=C(Nc1ccc(F)cn1)c1cc(Oc2cncc(F)c2)cn2ncnc12 [Compound 2]
selectivity vs. other mGlus [3]: >500

Structure (SMILES): N#Cc1ccc(NC(=O)c2cc(C(F)(F)c3cncnc3)cc3cccnc23)nc1 [Compound 32]
mGlu5 pIC50 (±SEM) (rat mGlu5): < 4.5

Structure (SMILES): O=C(c1cncnc1)c1cc(C(=O)Nc2ccc(F)cn2)c2ncccc2c1 [Compound 13]
fold more active than 11 (rat mGlu5): more than 10 fold

Structure (SMILES): COc1ccnc(NC(=O)c2cc(C(F)(F)c3cncnc3)cc3cccnc23)c1 [Compound 34]
mGlu5 pIC50 (±SEM) (rat mGlu5): < 4.5

Continued, values first:

potency versus mGlu5 (in words) (rat mGlu5; compared with compound 2): similarly potent
Structure (SMILES): O=C(Nc1ccc(F)cn1)c1cc(Oc2cncc(F)c2)cc2cccnc12 [Compound 3]

CLHEP (predicted hepatic clearance) ([1]; human S9, +NADPH, CLHEP = (QH × CLINT)/(QH + CLINT)): 17.3 mL/min/kg | CLHEP (predicted hepatic clearance) ([1]; human S9, −NADPH): 12.6 mL/min/kg | CLint scaled at 1 h ([1]; human S9, +NADPH): 98.2 mL/min/kg | CLint scaled at 1 h ([1]; human S9, −NADPH): 31.3 mL/min/kg | CLHEP (predicted hepatic clearance) ([2]; rat S9, +NADPH, CLHEP = (QH × CLINT)/(QH + CLINT)): 51.8 mL/min/kg | CLHEP (predicted hepatic clearance) ([2]; rat S9, −NADPH): 23.2 mL/min/kg | CLint scaled at 1 h ([2]; rat S9, +NADPH): 199 mL/min/kg | CLint scaled at 1 h ([2]; rat S9, −NADPH): 34.7 mL/min/kg
Structure (SMILES): Cc1csc(NC(=O)c2cc(C(F)c3cncnc3)cc3cccnc23)n1 (stereo not drawn) [Compound 21]

fold drop in mGlu5 potency (rat mGlu5; relative to compound 27 (methyl to cyclopropyl)): 3.5 fold
Structure (SMILES): O=C(Nc1nc(C2CC2)cs1)c1cc(C(F)(F)c2cncnc2)cc2cccnc12 [Compound 36]

conversion to metabolite (ketone reduction, alcohol 53) [4]: near complete conversion | Clp [5]: 3430 mL/min/kg
Structure (SMILES): Cc1csc(NC(=O)c2cc(C(=O)c3cncnc3)cc3cccnc23)n1 [Compound 14]

fold more active than 11 (rat mGlu5): more than 10 fold
Structure (SMILES): Cc1cccc(NC(=O)c2cc(C(=O)c3cncnc3)cc3cccnc23)n1 [Compound 12]

mGlu5 pIC50 (±SEM) (rat mGlu5): < 4.5
Structure (SMILES): N#Cc1ccnc(NC(=O)c2cc(C(F)(F)c3cncnc3)cc3cccnc23)c1 [Compound 35]
